# Columns and labels:
# P-gp [1] = target: T1, P-gp (Homo sapiens, UniProt P08183); conditions: cited from earlier work
# P-gp [2] = target: T1, P-gp; experiment: Rhodamine-123 efflux assay in peripheral white blood cells; format: cell-based
# In short: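 Fresh whole blood (18 mL) was drawn from each of the 5 volunteers before dosing. Isolated white blood cells were incubated at 37°C with Rh-123 (0.2 μg/mL) and 10 dilutions of test compound in DMSO (final 0.01 nM–1 μM), in duplicate. Rh-123 accumulation (mean fluorescence per cell) was read by FACS. EC50 came from hyperbolic dose-response fits, given as mean±SD over the 5 donors.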
# P-gp [3] = conditions: rats, cited from earlier work
# [4] = cited from earlier work
# P-gp [5] = conditions: in vitro; cited from earlier work
# [6] = Tariquidar concentration in venous plasma by LC/MS; format: in vivo, human
# [7] = humans; ref Ulrich Elben, written communication, 2008; cited from earlier work
# [8] = Arterial blood and metabolite analysis of; format: in vivo, human; conditions: 2 mg/kg i.v.
# [9] = target: P-gp at the human blood-brain barrier (Homo sapiens, UniProt P08183)
# Sequence of P-gp at the human blood-brain barrier (P08183 whole entry): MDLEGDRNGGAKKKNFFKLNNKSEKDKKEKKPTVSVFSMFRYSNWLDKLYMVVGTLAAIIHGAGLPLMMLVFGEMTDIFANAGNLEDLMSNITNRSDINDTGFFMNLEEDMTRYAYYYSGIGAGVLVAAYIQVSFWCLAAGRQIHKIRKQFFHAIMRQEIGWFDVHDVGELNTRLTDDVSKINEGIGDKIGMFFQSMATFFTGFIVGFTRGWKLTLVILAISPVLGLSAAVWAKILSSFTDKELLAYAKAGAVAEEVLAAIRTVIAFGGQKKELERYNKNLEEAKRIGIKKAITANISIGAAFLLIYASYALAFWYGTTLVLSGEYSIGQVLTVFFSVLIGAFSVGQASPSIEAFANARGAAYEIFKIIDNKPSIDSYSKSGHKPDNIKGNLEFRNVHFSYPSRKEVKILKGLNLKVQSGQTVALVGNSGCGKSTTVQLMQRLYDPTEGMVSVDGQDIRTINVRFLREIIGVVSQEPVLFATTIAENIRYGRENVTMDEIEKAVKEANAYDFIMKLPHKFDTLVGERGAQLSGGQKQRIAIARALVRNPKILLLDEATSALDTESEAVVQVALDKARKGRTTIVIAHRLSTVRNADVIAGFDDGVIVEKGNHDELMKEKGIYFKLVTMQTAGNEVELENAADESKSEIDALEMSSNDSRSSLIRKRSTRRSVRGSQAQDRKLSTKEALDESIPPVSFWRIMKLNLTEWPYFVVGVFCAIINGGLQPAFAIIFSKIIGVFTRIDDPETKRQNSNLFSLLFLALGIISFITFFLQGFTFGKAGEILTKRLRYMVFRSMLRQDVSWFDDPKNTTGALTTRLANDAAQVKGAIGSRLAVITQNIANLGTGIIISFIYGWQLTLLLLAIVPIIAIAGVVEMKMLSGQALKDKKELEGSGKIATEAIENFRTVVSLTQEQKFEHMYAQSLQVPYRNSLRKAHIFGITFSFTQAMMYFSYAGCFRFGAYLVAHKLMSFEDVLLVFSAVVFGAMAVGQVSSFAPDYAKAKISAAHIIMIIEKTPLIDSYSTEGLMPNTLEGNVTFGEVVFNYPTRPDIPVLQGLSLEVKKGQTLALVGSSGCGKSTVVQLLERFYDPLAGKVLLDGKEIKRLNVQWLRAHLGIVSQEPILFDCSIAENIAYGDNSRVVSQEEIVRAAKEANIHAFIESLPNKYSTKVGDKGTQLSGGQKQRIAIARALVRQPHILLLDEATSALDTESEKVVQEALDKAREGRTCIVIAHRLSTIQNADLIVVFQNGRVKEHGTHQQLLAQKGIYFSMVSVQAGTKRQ
# [10] = Tolerability of tariquidar in healthy volunteers; format: in vivo, human; conditions: 2 mg/kg BW i.v., 5 healthy male subjects
# MRP1 = conditions: cited from earlier work
# P-gp [11] = conditions: non-human primates, infusion of 20 mg/kg/2 hr; cited from earlier work
# T1 sequence (P08183 whole entry): as above
compound,measurement,setting,value
C=C[C@H]1C[N@@]2CC[C@H]1C[C@@H]2[C@@H](O)c1ccnc2ccc(OC)cc12 [quinidine],CNS pharmacologic effect of loperamide when inhibitor co-administered,P-gp [1]; 8 healthy volunteers,caused respiratory depression
"COc1cc2c(cc1OC)CN(CCc1ccc(NC(=O)c3cc(OC)c(OC)cc3NC(=O)c3cnc4ccccc4c3)cc1)CC2 [tariquidar, Tariquidar]",EC50,P-gp [2],0.773 nM
same,Plasma tariquidar concentration at the time of the PET scan,P-gp [3]; 15 mg/kg,"about 1,400 ng/mL"
same,Increase of (R)-11C-verapamil DVs,P-gp [3]; plasma tariquidar levels about 500 ng/mL,3-4 fold
same,Increase of the (R)-11C-verapamil DV,P-gp [3]; tariquidar 15 mg/kg,12 fold
same,Tariquidar-related material in plasma existing as unchanged parent compound,[4]; monkey plasma,> 95%
same,Elimination half-life,[4]; monkey,5 h
same,Duration of P-gp inhibitory effect after removal from the incubation medium,P-gp [5],up to 22 h
same,Plasma concentration of tariquidar during the second PET scan,"[6]; 200-240 min after start of infusion, 2 mg/kg i.v., mean±SD",490 ± 166 ng/mL
same,Plasma concentration relative to EC50 for inhibition of Rh-123 efflux,[6]; at 24 h after tariquidar infusion,424 fold
same,Concentration of unbound tariquidar in plasma,"[6]; at the time of the second scan, corrected for 99.5% protein binding",2.45 ± 0.83 ng/mL
same,Plasma concentration relative to EC50 for inhibition of Rh-123 efflux,[6]; during second PET scan,980 fold
same,concentration at 24 h,"[6]; male, human, plasma, intravenous, 2 mg/kg",212 ± 24 ng/mL
same,Binding to plasma proteins,[7],99.5%
same,Influence of tariquidar on the metabolism of (R)-11C-verapamil,[8],did not have significant influence
same,CNS activity of loperamide (reduction in pupil diameter) after inhibitor,"P-gp [1]; humans, tariquidar 2 mg/kg BW",not affected
same,Maximum increase of brain radioactivity versus baseline (t=40 min),"[9]; scan 1, at 5 min after end of tariquidar infusion (t=75 min), 2 mg/kg i.v.",+74%
same,Increase of brain radioactivity versus baseline (t=40 min),"[9]; scan 1, at 35 min after end of tariquidar infusion (t=115 min), on average",+10%
same,Mild adverse events possibly related to study medication,[10],"mild hypotension, headache and nausea, each in one patient and dizziness in 2 patients"
same,Tolerability,[10],well tolerated without occurrence of severe or serious adverse events
same,Inhibition of MRP1,MRP1,does not inhibit
C/C=C/C[C@@H](C)C(=O)[C@H]1C(=O)N[C@@H](C(C)C)C(=O)N(C)CC(=O)N(C)[C@@H](CC(C)C)C(=O)N[C@@H](C(C)C)C(=O)N(C)[C@@H](CC(C)C)C(=O)N[C@@H](C)C(=O)N[C@H](C)C(=O)N(C)[C@@H](CC(C)C)C(=O)N(C)[C@@H](CC(C)C)C(=O)N(C)[C@@H](C(C)C)C(=O)N1C [valspodar],Increase of brain uptake of racemic 11C-verapamil,P-gp [11],4.61 fold

# Source: PMC3690436 (Journal of nuclear medicine : official publication, Society …, 2009)
